In paper PMC5715471 (ACS chemical neuroscience, 2017):

Key:
BZP rat brain = experiment: PDSP radioligand binding, BZP rat brain; conditions: 10 μM
5HT2C = 5HT2C (Homo sapiens, UniProt P28335); experiment: PDSP radioligand binding, 5HT2C; conditions: 10 μM
5HT2B = 5HT2B (Homo sapiens, UniProt P41595); experiment: PDSP radioligand binding, 5HT2B; conditions: 10 μM
V1A = V1A (Homo sapiens, UniProt P37288); experiment: PDSP radioligand binding, V1A
NET = NET (Homo sapiens, UniProt P23975); experiment: PDSP radioligand binding, NET
5HT3 = 5HT3 (Homo sapiens, UniProt P46098); experiment: PDSP radioligand binding, 5HT3; conditions: 10 μM
KOR = KOR (Homo sapiens, UniProt P41145); experiment: PDSP radioligand binding, KOR
5HT1e = 5HT1e (Homo sapiens, UniProt P28566); experiment: PDSP radioligand binding, 5HT1e; conditions: 10 μM
[1] = system: mouse spared nerve injury (SNI) model; experiment: Mechanical sensitivity; format: in vivo
Summary of the method: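 Male C57Bl6/J SNI mice, hindpaw mechanical hypersensitivity confirmed 2 weeks post-surgery. Tail-vein IV injection in 100 μL sterile saline (DMSO stock diluted; vehicle DMSO-matched): test compound 10 mg/kg, gabapentin 100 mg/kg, or vehicle, n = 6 each. Blinded von Frey testing (modified up–down) at set time points. Mean ± SEM; two-way ANOVA with Bonferroni post hoc.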

M4 = M4 (Homo sapiens, UniProt P08173); experiment: PDSP radioligand binding, M4; conditions: 10 μM
DOR = DOR (Homo sapiens, UniProt P41143); experiment: PDSP radioligand binding, DOR; conditions: 10 μM
Beta2 = Beta2 (Homo sapiens, UniProt P07550); experiment: PDSP radioligand binding, Beta2; conditions: 10 μM
5HT6 = 5HT6 (Homo sapiens, UniProt P50406); experiment: PDSP radioligand binding, 5HT6; conditions: 10 μM
A7 = A7 (Rattus norvegicus, UniProt Q05941); experiment: PDSP radioligand binding, A7 sourced from rodent brain; conditions: 10 μM
Alpha1d = Alpha1d (Homo sapiens, UniProt P25100); experiment: PDSP radioligand binding, Alpha1d; conditions: 10 μM
D4 = D4 (Homo sapiens, UniProt P21917); experiment: PDSP radioligand binding, D4; conditions: 10 μM
Alpha1b = Alpha1b (Homo sapiens, UniProt P35368); experiment: PDSP radioligand binding, Alpha1b; conditions: 10 μM
A4B4 = A4B4 (Rattus norvegicus, UniProt P09483+P12392); experiment: PDSP radioligand binding, A4B4; conditions: 10 μM

Alpha1b, sequence (P35368 whole entry): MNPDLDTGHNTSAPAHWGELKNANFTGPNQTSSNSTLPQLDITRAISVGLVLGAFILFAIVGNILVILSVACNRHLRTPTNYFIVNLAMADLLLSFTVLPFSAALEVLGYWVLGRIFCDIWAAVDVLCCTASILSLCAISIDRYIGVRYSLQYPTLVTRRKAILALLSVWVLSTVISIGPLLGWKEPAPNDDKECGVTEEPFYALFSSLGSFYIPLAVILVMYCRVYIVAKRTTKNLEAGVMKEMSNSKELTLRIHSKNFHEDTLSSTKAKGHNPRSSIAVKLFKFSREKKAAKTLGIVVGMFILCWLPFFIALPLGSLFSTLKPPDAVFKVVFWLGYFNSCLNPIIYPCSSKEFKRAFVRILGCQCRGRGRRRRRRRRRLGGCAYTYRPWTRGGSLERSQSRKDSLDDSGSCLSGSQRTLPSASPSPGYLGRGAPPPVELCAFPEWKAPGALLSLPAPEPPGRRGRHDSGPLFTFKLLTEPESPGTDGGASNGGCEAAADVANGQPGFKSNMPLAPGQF
D4, sequence (P21917 whole entry): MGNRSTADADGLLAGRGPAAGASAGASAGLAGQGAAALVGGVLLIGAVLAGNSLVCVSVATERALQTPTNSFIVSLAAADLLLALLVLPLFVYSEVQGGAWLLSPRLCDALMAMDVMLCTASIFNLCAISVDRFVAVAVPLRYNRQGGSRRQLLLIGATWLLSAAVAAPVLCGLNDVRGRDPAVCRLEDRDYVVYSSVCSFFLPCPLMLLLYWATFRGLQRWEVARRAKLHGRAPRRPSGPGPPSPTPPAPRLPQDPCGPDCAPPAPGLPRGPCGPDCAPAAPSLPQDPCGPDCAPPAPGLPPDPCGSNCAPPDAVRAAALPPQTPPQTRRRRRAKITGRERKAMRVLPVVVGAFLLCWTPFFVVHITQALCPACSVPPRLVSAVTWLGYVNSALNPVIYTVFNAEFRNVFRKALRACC
5HT2B, sequence (P41595 whole entry): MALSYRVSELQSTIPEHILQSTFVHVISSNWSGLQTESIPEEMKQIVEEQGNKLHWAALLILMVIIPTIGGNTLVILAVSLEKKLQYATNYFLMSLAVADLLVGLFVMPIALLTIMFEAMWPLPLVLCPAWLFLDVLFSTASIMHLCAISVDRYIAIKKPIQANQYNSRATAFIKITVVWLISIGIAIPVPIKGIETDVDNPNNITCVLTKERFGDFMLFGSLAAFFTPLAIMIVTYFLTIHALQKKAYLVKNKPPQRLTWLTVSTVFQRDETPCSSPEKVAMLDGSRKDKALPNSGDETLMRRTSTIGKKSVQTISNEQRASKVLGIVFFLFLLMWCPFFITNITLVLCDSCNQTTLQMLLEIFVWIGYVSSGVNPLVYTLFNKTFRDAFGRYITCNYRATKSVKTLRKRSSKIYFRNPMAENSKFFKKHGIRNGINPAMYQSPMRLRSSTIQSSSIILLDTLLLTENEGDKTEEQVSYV
Beta2, sequence (P07550 whole entry): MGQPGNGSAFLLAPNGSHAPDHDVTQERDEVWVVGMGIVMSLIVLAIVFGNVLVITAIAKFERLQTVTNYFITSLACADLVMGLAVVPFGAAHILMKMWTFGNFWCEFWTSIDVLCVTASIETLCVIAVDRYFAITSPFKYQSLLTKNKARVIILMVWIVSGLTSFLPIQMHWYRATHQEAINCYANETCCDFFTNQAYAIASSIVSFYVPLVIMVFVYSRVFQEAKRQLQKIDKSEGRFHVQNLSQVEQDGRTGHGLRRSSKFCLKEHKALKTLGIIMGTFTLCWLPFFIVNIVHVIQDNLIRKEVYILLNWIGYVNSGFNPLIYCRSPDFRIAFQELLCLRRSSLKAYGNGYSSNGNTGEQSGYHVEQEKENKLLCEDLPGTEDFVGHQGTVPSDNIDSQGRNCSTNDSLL
5HT2C, sequence (P28335 33-458): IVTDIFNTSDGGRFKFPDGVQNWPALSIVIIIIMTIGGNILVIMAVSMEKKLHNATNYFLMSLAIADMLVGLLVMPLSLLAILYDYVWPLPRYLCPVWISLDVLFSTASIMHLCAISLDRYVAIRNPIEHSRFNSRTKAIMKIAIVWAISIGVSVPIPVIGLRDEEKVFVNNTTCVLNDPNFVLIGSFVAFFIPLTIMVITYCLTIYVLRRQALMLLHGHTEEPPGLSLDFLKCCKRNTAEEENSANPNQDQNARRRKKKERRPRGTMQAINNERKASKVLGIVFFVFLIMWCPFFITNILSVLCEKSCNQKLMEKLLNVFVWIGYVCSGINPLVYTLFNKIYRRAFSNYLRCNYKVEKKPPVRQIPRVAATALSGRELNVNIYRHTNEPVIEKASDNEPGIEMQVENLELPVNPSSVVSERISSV
M4, sequence (P08173 whole entry): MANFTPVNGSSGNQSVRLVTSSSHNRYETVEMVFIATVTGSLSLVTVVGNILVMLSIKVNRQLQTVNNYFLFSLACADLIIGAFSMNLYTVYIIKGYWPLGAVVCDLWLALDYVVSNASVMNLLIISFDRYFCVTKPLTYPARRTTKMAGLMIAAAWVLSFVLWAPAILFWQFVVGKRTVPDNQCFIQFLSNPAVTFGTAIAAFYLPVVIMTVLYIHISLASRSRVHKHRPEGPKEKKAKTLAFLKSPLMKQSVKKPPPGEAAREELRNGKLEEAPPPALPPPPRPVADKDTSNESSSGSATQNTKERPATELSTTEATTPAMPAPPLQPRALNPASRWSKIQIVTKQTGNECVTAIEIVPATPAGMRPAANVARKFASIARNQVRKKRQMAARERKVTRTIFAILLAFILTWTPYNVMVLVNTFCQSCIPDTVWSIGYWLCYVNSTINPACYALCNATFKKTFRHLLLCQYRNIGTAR
NET, sequence (P23975 whole entry): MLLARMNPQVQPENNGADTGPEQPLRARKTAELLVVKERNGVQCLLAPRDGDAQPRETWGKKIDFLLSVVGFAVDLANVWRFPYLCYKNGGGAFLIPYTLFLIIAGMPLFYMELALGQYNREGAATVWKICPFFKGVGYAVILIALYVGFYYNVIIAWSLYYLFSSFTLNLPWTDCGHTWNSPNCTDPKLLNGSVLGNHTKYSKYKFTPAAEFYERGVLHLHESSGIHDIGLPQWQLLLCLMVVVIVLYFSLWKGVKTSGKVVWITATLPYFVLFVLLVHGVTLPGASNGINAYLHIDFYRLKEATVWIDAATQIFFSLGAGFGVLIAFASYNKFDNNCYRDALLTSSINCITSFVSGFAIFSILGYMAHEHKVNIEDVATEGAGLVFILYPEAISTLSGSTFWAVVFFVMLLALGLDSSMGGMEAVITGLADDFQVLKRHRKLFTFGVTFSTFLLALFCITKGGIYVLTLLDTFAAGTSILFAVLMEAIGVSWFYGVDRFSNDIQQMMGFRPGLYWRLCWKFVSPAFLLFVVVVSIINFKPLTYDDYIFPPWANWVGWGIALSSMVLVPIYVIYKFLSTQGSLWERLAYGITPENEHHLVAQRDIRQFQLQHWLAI
V1A, sequence (P37288 whole entry): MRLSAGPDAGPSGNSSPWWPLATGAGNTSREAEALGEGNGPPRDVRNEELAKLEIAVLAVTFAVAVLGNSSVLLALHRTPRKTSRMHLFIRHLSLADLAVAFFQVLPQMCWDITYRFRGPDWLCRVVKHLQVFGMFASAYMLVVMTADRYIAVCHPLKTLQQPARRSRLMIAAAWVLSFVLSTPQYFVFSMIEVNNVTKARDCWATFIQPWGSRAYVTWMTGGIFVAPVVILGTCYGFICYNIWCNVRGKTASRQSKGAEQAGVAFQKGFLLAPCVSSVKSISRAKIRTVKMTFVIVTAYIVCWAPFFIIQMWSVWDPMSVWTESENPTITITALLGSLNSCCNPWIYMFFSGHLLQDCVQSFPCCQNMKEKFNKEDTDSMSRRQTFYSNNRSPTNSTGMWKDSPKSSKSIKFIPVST
Alpha1d, sequence (P25100 whole entry): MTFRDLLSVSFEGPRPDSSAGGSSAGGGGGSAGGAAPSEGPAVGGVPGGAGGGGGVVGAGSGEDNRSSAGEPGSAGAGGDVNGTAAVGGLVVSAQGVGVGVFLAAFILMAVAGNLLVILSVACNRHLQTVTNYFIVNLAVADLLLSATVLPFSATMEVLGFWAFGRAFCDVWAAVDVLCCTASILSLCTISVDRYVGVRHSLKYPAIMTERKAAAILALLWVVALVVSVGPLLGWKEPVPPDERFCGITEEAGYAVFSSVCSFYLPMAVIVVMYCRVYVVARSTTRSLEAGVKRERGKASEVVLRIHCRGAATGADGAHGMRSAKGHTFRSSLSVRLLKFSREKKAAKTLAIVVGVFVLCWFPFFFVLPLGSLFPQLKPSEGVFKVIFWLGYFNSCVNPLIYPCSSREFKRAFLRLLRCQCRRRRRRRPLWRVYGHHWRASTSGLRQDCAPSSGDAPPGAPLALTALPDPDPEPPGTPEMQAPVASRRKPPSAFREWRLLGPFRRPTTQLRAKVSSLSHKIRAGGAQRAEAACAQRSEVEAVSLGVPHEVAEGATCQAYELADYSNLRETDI
KOR, sequence (P41145 whole entry): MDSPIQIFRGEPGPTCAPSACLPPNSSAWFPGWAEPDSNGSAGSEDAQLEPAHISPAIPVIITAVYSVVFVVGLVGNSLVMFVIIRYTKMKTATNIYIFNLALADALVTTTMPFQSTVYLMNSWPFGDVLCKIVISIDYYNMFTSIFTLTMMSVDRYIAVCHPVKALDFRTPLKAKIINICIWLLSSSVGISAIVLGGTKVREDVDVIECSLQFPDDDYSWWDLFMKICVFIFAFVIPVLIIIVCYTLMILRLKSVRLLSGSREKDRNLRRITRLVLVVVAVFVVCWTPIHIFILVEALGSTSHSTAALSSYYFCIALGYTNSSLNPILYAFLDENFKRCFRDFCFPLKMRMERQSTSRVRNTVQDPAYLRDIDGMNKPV

In the case of OCCCN1CCCC2CC1c1cc(-c3ccc(C(F)(F)F)cc3)ccc12 (racemic) [UKH-1114, (±)-9-(4-(Trifluoromethyl)phenyl)-3,4,5,6-tetrahydro-1,6-methanobenzo[c]azocin-2(1H)-yl)propan-1-ol], the “inhibition of radioligand binding (Ki column, footnote a)” value (“inhibition of radioligand binding” for short) (BZP rat brain) is reported as “^a (<50% inhibition of radioligand binding at 10 μM)”, the “inhibition of radioligand binding” value (5HT2C) is reported as “^a (<50% inhibition of radioligand binding at 10 μM)” and the “inhibition of radioligand binding” value (5HT2B) is reported as “^a (<50% inhibition of radioligand binding at 10 μM)”. For the same compound, the Ki (V1A) was over 10000 nM, the Ki (NET) was 1050 nM and the “inhibition of radioligand binding” value (5HT3) was “^a (<50% inhibition of radioligand binding at 10 μM)”. The Ki (KOR) was 1380 nM, the “inhibition of radioligand binding” value (5HT1e) was “^a (<50% inhibition of radioligand binding at 10 μM)” and the “effect on SNI-induced mechanical hypersensitivity” value ([1]; IV 10 mg/kg) was “complete reversal of mechanical hypersensitivity”. The “duration of relief of mechanical hypersensitivity” value ([1]; systemic 10 mg/kg) was 48 h, the “peak magnitude of effect compared with gabapentin” value ([1]; systemic 10 mg/kg vs gabapentin 100 mg/kg) was “equivalent to 100 mg/kg gabapentin” and the “inhibition of radioligand binding” value (M4) was “^a (<50% inhibition of radioligand binding at 10 μM)”. For the same compound, the “inhibition of radioligand binding” value (DOR) was “^a (<50% inhibition of radioligand binding at 10 μM)”, the “inhibition of radioligand binding” value (Beta2) was “^a (<50% inhibition of radioligand binding at 10 μM)” and the “inhibition of radioligand binding” value (5HT6) was “^a (<50% inhibition of radioligand binding at 10 μM)”. For the same compound, the “inhibition of radioligand binding” value (A7) was “^a (<50% inhibition of radioligand binding at 10 μM)”, the “inhibition of radioligand binding” value (Alpha1d) was “^a (<50% inhibition of radioligand binding at 10 μM)” and the “inhibition of radioligand binding” value (D4) was “^a (<50% inhibition of radioligand binding at 10 μM)”. The “inhibition of radioligand binding” value (Alpha1b) was “^a (<50% inhibition of radioligand binding at 10 μM)” and the “inhibition of radioligand binding” value (A4B4) was “^a (<50% inhibition of radioligand binding at 10 μM)”.
